Laboratory results taken from ChEMBL document CHEMBL1151448, “Comparative antianaerobic activities of doripenem determined by MIC and time-kill analysis” (2008).
The source made the active and inactive calls.

Assays:
[1] = system: Clostridium perfringens; assay: Antimicrobial activity against Clostridium perfringens isolated from intra-abdominal infection and pelvic inflammatory disease patients after 48 hrs by time kill analysis; format: functional
Procedure, shortened: (§1)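 Macrodilution in prereduced brucella broth with 5% laked horse blood cells, 5 μg/ml hemin and 1 μg/ml vitamin K1. Final inoculum 10^6 to 10^7 CFU/ml, prepared inside the anaerobe chamber. Vials incubated 48 h at 35°C in a shaking water bath. MIC read by inspecting the time-kill tubes, alongside an antibiotic-free growth control.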

[2] = system: Clostridioides difficile; assay: Antimicrobial activity against Clostridium difficile isolated from intra-abdominal infection and pelvic inflammatory disease patients after 48 hrs by agar dilution method; format: functional
Procedure, shortened: (§2)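 CLSI agar dilution on brucella blood agar supplemented with laked sheep blood, hemin and vitamin K. Inocula of about 1 × 10^5 CFU/spot were applied by Steers replicator, and plates were incubated 48 h at 35°C in an anaerobic glove box. MIC was the concentration giving marked growth reduction versus the anaerobic control plate. QC strains were included each run, and β-lactamase was detected by Cefinase disk.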

[3] = system: Prevotella intermedia; assay: Antimicrobial activity against beta lactamase-positive Prevotella intermedia isolated from intra-abdominal infection and pelvic inflammatory disease patients after 48 hrs by agar dilution method; format: functional; procedure, shortened: as §2
[4] = system: Prevotella intermedia; assay: Antimicrobial activity against beta lactamase-positive Prevotella intermedia isolated from intra-abdominal infection and pelvic inflammatory disease patients after 48 hrs by time kill analysis; format: functional
Procedure, shortened: (§3)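 The MIC was read by inspecting macrodilution time-kill tubes. Vials held prereduced brucella broth with 5% laked horse blood cells, hemin 5 μg/ml and vitamin K1 1 μg/ml. Final inoculum was 10^6–10^7 CFU/ml, prepared inside the anaerobe chamber. Vials were incubated 48 h at 35°C in a shaking water bath.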

[5] = system: Bacteroides ovatus; assay: Antimicrobial activity against beta lactamase-positive Bacteroides ovatus isolated from intra-abdominal infection and pelvic inflammatory disease patients after 48 hrs by agar dilution method; format: functional; procedure, shortened: as §2
[6] = system: Paeniclostridium sordellii; assay: Antimicrobial activity against Clostridium sordellii isolated from intra-abdominal infection and pelvic inflammatory disease patients after 48 hrs by agar dilution method; format: functional; settings: Paraclostridium sordellii; procedure, shortened: as §2
[7] = system: Fusobacterium nucleatum; assay: Antimicrobial activity against beta lactamase-positive Fusobacterium nucleatum isolated from intra-abdominal infection and pelvic inflammatory disease patients after 48 hrs by time kill analysis; format: functional; procedure, shortened: as §3
[8] = system: Paraclostridium bifermentans; assay: Antimicrobial activity against Clostridium bifermentans isolated from intra-abdominal infection and pelvic inflammatory disease patients after 48 hrs by agar dilution method; format: functional; procedure, shortened: as §2
[9] = system: Anaerococcus prevotii; assay: Antimicrobial activity against Anaerococcus prevotii isolated from intra-abdominal infection and pelvic inflammatory disease patients after 48 hrs by agar dilution method; format: functional; procedure, shortened: as §2
[10] = system: Clostridium perfringens; assay: Bactericidal activity against Clostridium perfringens isolated from intra-abdominal infection and pelvic inflammatory disease patients assessed as bacterial killing at MIC after 24 hrs by time kill analysis; format: functional
Procedure, shortened: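 Time-kill in prereduced brucella broth with 5% laked horse blood cells, hemin and vitamin K1. […] Viable counts taken at 6, 12, 24 and 48 h, plates incubated 48 h anaerobically. Kill scored as 90%, 99% or 99.9%; 99.9% defines bactericidal.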

[11] = system: Clostridioides difficile; assay: Antimicrobial activity against Clostridium difficile isolated from intra-abdominal infection and pelvic inflammatory disease patients after 48 hrs by time kill analysis; format: functional; procedure, shortened: as §1
[12] = system: Finegoldia magna; assay: Bactericidal activity against beta lactamase-positive Finegoldia magna isolated from intra-abdominal infection and pelvic inflammatory disease patients assessed as bacterial killing at MIC after 24 hrs by time kill analysis; format: functional
Procedure, shortened: (§4)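 Anaerobic macrodilution time-kill. Inoculum from brucella blood plates, prepared and diluted in prereduced brucella broth inside the anaerobe chamber. Final 10^6 to 10^7 CFU/ml in prereduced brucella broth with 5% laked horse blood cells, 5 μg/ml hemin and 1 μg/ml vitamin K1. […] Shaken at 35°C for 48 h. Viable counts taken at 6, 12, 24 and 48 h. 99.9% kill taken as bactericidal.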

[13] = system: Prevotella intermedia; assay: Bactericidal activity against beta lactamase-positive Prevotella intermedia isolated from intra-abdominal infection and pelvic inflammatory disease patients assessed as bacterial killing at MIC after 24 hrs by time kill analysis; format: functional; procedure, shortened: as §4
[14] = system: Prevotella corporis; assay: Antimicrobial activity against beta lactamase-positive Prevotella corporis isolated from intra-abdominal infection and pelvic inflammatory disease patients after 48 hrs by agar dilution method; format: functional; procedure, shortened: as §2
[15] = system: Phocaeicola vulgatus; assay: Antimicrobial activity against beta lactamase-positive Bacteroides vulgatus isolated from intra-abdominal infection and pelvic inflammatory disease patients after 48 hrs by agar dilution method; format: functional; procedure, shortened: as §2
[16] = system: Peptoniphilus asaccharolyticus; assay: Antimicrobial activity against Peptoniphilus asaccharolyticus isolated from intra-abdominal infection and pelvic inflammatory disease patients after 48 hrs by agar dilution method; format: functional; procedure, shortened: as §2
[17] = system: Bacteroides thetaiotaomicron; assay: Antimicrobial activity against beta lactamase-positive Bacteroides thetaiotaomicron isolated from intra-abdominal infection and pelvic inflammatory disease patients after 48 hrs by time kill analysis; format: functional; procedure, shortened: as §3
[18] = system: Porphyromonas gingivalis; assay: Antimicrobial activity against Porphyromonas gingivalis isolated from intra-abdominal infection and pelvic inflammatory disease patients after 48 hrs by agar dilution method; format: functional; procedure, shortened: as §2
[19] = system: Clostridium cadaveris; assay: Antimicrobial activity against Clostridium cadaveris isolated from intra-abdominal infection and pelvic inflammatory disease patients after 48 hrs by agar dilution method; format: functional; procedure, shortened: as §2
[20] = system: Finegoldia magna; assay: Bactericidal activity against beta lactamase-positive Finegoldia magna isolated from intra-abdominal infection and pelvic inflammatory disease patients assessed as 99.9% bacterial killing at 2 times MIC after 48 hrs by time kill analysis; format: functional, organism-based
Procedure, shortened: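 Macrodilution time-kill in prereduced brucella broth with 5% laked horse blood, hemin 5 μg/ml and vitamin K1 1 μg/ml, at final inoculum 10^6–10^7 CFU/ml. […] Viable counts were taken at 6, 12, 24 and 48 h on plates incubated 48 h anaerobically. 99.9% kill was taken as bactericidal.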

[21] = system: Fusobacterium mortiferum; assay: Antimicrobial activity against beta lactamase-positive Fusobacterium mortiferum isolated from intra-abdominal infection and pelvic inflammatory disease patients after 48 hrs by agar dilution method; format: functional; procedure, shortened: as §2
[22] = system: Finegoldia magna; assay: Antimicrobial activity against Finegoldia magna isolated from intra-abdominal infection and pelvic inflammatory disease patients after 48 hrs by agar dilution method; format: functional; procedure, shortened: as §2
[23] = system: Finegoldia magna; assay: Antimicrobial activity against beta lactamase-positive Finegoldia magna isolated from intra-abdominal infection and pelvic inflammatory disease patients after 48 hrs by time kill analysis; format: functional; procedure, shortened: as §3
[24] = system: Anaerococcus tetradius; assay: Antimicrobial activity against Anaerococcus tetradius isolated from intra-abdominal infection and pelvic inflammatory disease patients after 48 hrs by agar dilution method; format: functional; procedure, shortened: as §2
[25] = system: Prevotella disiens; assay: Antimicrobial activity against beta lactamase-positive Prevotella disiens isolated from intra-abdominal infection and pelvic inflammatory disease patients after 48 hrs by agar dilution method; format: functional; procedure, shortened: as §2
[26] = system: Prevotella bivia; assay: Antimicrobial activity against beta lactamase-positive Prevotella bivia isolated from intra-abdominal infection and pelvic inflammatory disease patients after 48 hrs by agar dilution method; format: functional; procedure, shortened: as §2
[27] = system: Enterocloster clostridioformis; assay: Antimicrobial activity against Clostridium clostridioforme isolated from intra-abdominal infection and pelvic inflammatory disease patients after 48 hrs by agar dilution method; format: functional; procedure, shortened: as §2
[28] = system: Prevotella buccae; assay: Antimicrobial activity against beta lactamase-positive Prevotella buccae isolated from intra-abdominal infection and pelvic inflammatory disease patients after 48 hrs by agar dilution method; format: functional; settings: Segatella buccae; procedure, shortened: as §2
[29] = system: Clostridium paraputrificum; assay: Antimicrobial activity against Clostridium paraputrificum isolated from intra-abdominal infection and pelvic inflammatory disease patients after 48 hrs by agar dilution method; format: functional; procedure, shortened: as §2

C[C@@H](O)[C@H]1C(=O)N2C(C(=O)O)=C(S[C@@H]3CN[C@H](C(=O)Nc4cccc(C(=O)O)c4)C3)[C@H](C)[C@H]12
1 µg/mL: MIC [27]
4 µg/mL: MIC [2] | MIC50 [2] | MIC [11]
90%: Activity [10] | Activity [12] | Activity [13]
8 µg/mL: MIC90 [2]
0.125 µg/mL: MIC [1] | MIC [8] | MIC50 [15] | MIC50 [28] | MIC90 [28] | MIC [29]
0.06 µg/mL: MIC90 [14] | MIC90 [16] | MIC [21] | MIC50 [21] | MIC50 [22] | MIC90 [22] | MIC [24] | MIC50 [24] | MIC50 [25]
0.25 µg/mL: MIC90 [3] | MIC90 [25] | MIC50 [26] | MIC90 [26]
0.5 µg/mL: MIC [5] | MIC50 [5] | MIC [17] | MIC90 [21]
0.008 µg/mL: MIC [7]
≤ 0.016 µg/mL: MIC [9] | MIC [16] | MIC50 [16] | MIC [18] | MIC [19]
0.03 µg/mL: MIC50 [3] | MIC [4] | MIC [6] | MIC50 [14] | MIC [23]
2 µg/mL: MIC90 [5] | MIC90 [15]
inactive: Activity [20]

C[C@@H](O)[C@H]1C(=O)N2C(C(=O)O)=C(S[C@@H]3CN[C@H](CNS(N)(=O)=O)C3)[C@H](C)[C@H]12 [DORIPENEM]
0.25 µg/mL: MIC [5] | MIC50 [5] | MIC50 [15] | MIC [17] | MIC50 [21] | MIC [29]
≤ 0.016 µg/mL: MIC [16] | MIC50 [16] | MIC [18]
90%: Activity [10] | Activity [12] | Activity [13]
4 µg/mL: MIC90 [2]
0.016 µg/mL: MIC [7]
2 µg/mL: MIC50 [2]
inactive: Activity [20]
1 µg/mL: MIC90 [5] | MIC [11] | MIC90 [15] | MIC90 [21] | MIC [27]
0.06 µg/mL: MIC [4] | MIC [8] | MIC90 [14] | MIC [22] | MIC50 [22] | MIC [23] | MIC50 [25] | MIC [26] | MIC50 [26] | MIC [28] | MIC50 [28]
0.125 µg/mL: MIC90 [3] | MIC90 [22] | MIC90 [25] | MIC90 [26] | MIC90 [28]
0.03 µg/mL: MIC [1] | MIC50 [3] | MIC [6] | MIC [9] | MIC [14] | MIC50 [14] | MIC90 [16] | MIC [19] | MIC50 [24]
